Compounds with a hit are over-represented: about 3.5% of the library has one in this group of screens.
MrgX1 PAM: allosterically activates human MrgX1 receptor signaling; B-score at 10 µM; actives 0.63% (n = 310,000); MrgX1-HEK293, Fluo-4 calcium flux, FDSS; hits give high values; Q96LB2; AID 588675;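 active means plate-corrected calcium response at least 3 library SD above typical, normal starting fluorescence, not activating the receptor alone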;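 further: compound read alongside a low EC10 to EC30 dose of BAM8-22 agonist; peak minus trough fluorescence over baseline measured at the second addition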
Target sequence (Q96LB2 whole entry, looked up): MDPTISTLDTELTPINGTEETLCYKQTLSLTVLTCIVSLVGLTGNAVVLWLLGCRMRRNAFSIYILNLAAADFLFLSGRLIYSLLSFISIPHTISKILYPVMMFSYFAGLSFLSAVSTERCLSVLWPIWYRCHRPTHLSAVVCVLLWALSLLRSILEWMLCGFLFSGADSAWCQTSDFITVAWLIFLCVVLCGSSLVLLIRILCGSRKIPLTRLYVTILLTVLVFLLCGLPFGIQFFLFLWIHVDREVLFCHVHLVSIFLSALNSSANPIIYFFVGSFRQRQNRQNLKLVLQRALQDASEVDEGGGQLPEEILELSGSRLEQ
MrgX1 ag: activates human MrgX1 receptor signaling; actives 0.44% (n = 310,000); B-score at 10 µM; AID 588627; MrgX1-HEK293 cells, Fluo-4 calcium fluorescence, agonist mode; hits give high values; Q96LB2;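 active means calcium response B-score plate-corrected fluorescence ratio at least 3 library SD, with starting fluorescence B-score inside 5 SD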
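Material – MrgX1-expressing HEK293 cells · Input – 15,000 cells seeded per well · Dosing – compound as first of three additions · Times – overnight seeding, then 1 h dark dye loading · Measured by – kinetic Fluo-4 NW fluorescence of intracellular calcium · Read-out – B-scored fluorescence response ratio · Benchmarks – positive and negative control wells on each plate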
RGS4 pot: RGS4 potentiation or activation | B-score at 10 µM | actives 0.92% (n = 310,000) | HEK293 M3R/inducible RGS4, carbachol calcium flux Fluo4; hits give low values | AID 463111;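 active means B-score of the integrated calcium signal more than 4 SD below the library mean, with starting fluorescence not abnormally high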;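 further: negative B-score means reduced calcium response which marks RGS4 activation or potentiation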
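Material: M3R-expressing HEK293 line, RGS4 induced by doxycycline | Schedule: Overnight RGS4 induction, 30 min dye load 37 °C, 20 min compound RT | Measured by: Fluo4 fluorescence kinetic imaging of calcium | Read-out: Integrated calcium ratio converted to B score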
MrgX1 antagonist: human MrgX1 receptor antagonism, primary screen; Q96LB2; MRGX1-HEK293 calcium flux, Fluo-4, BAM8-22 antagonism; hits give low values; B-score at 10 µM; actives 1.3% (n = 310,000); AID 588676;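 active means calcium-response B-score plate-corrected more than 3 library SD below zero, starting fluorescence within 5 deviations, no agonist response on first addition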;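 further: peak minus trough fluorescence over baseline after final BAM8-22 challenge near maximal dose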
RGS4 block: inhibitors of human RGS4; AID 463165; P49798; HEK293 M3R/RGS4 inducible, Fluo-4 calcium flux; hits give high values; triggered by carbachol at its EC20; actives 0.45% (n = 310,000); B-score at 10 µM;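 active means B-score, a plate-corrected calcium signal, over three deviations above library mean, with baseline fluorescence within five deviations of library mean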;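 further: RGS4 expression induced by doxycycline in cells with stable M3 receptor; B-score is computed from the integrated fluorescence ratio over baseline after carbachol; higher B-score means a larger calcium signal and so more RGS4 inhibition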
Target sequence (P49798 whole entry, looked up): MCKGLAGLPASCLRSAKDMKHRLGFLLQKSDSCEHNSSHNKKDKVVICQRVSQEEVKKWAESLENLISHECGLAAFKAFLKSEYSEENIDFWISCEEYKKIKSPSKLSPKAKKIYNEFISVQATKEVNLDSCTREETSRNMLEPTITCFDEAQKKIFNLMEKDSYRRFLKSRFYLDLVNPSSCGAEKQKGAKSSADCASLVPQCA
* hit, by the source's call; i = inactive; x = not tested or not shown; ! = not confirmed by another sample.

SMILES	MrgX1 PAM	MrgX1 ag	RGS4 pot	MrgX1 antagonist	RGS4 block
Cn1cc(C(=O)CCl)c2ccccc21	x	x	i	x	i
c1csc(-c2nnc3ccccn23)c1	i	i	i	i	i
COc1ccc(NC(=O)CO/N=C2/CCCc3nonc32)c(OC)c1	i	i	i	-5.49*	i
CCCCCOc1ccc(N2C(=O)CC(N(O)c3ccccc3)C2=O)cc1 (stereo unspecified)	i	i	i	i	i
CCOc1c(Cl)cc(/C=C/C(=O)N(CC)CC(=O)NCc2cccs2)cc1OC	i	i	i	i	i
COc1cc(/C=N/OCC(=O)Nc2ccc(OC(F)F)cc2)ccc1OCc1ccccc1	i	i	-7.03*	i	i
Cc1sc(-n2c(C)cc(/C=C3\SC(=S)NC3=O)c2C)c(C#N)c1C	i	i	-10.6*	-7.41*	i
CCOCCn1c(CC)nc2ccccc21	i	i	i	i	i
O=C1NC(c2cccs2)C(C(=O)c2ccccc2)C(O)(C(F)(F)F)N1 (stereo unspecified)	i	i	i	i	i
O=C(Nc1ccc(NC(=O)c2cc3ccccc3o2)cc1)c1ccc2c(c1)OCCO2	i	i	i	i	i
CCOc1ccc(CN2CCCC(CO)(Cc3ccccc3F)C2)cc1 (stereo unspecified)	i	64*	i	i	i
CC1(c2ccc([N+](=O)[O-])cc2)NC(=O)N(CC(=O)c2ccc3c(c2)OCO3)C1=O (stereo unspecified)	i	i	i	i	i
CCOc1ccc(CCNC(=O)C2CC(C)=CCC2C(=O)O)cc1OCC (stereo unspecified)	i	i	i	i	i
CC(C)CN(C1CCS(=O)(=O)C1)S(=O)(=O)c1ccc(C(C)C)cc1 (stereo unspecified)	i	i	i	i	i
COC(=O)C1(C(C[N+](=O)[O-])c2ccco2)C(=O)NCC1c1ccccc1 (stereo unspecified)	i	41.8*	i	i	i
CC(C)(Oc1ccc(Cl)cc1)C(=O)NC1CCN(Cc2ccccc2)CC1	i	i	-7.03*	i	i
COc1cc2ccccc2cc1C(=O)Nc1sc2c(c1C(N)=O)CCN(C(C)C)C2	i	i	-7.49*	i	i
CCCc1nc(SCC(=O)N2CCOCC2)c2c(C)c(C)sc2n1	i	i	i	i	i
CCN(CC)C(=O)CSC(Nc1ccc(F)cc1)=C(C#N)C#N	i	44.2*	i	i	i
CCc1nc(SCC(=O)N2CCCCCC2)c2c(=O)n(C)c(=O)n(C)c2n1	i	i	-7.65*	i	i
Cc1cccc(OCC(=O)Nc2cccc(-c3nnc(-c4ccccc4)o3)c2)c1C	i	i	i	i	i
COc1ccc(CCNC(=O)CCNC(=O)c2ccc([N+](=O)[O-])cc2)cc1	i	i	i	i	i
CCOC(=O)/C(C#N)=C(C)/C=C1\Sc2ccccc2N1CC	i	i	i	-5.37*	i
Cc1ccsc1/C=C1/C(=O)NN(c2ccccc2)C1=O	i	33.4*	i	i	i
CCCCOc1ccc(C(=S)N2CCC(C(N)=O)CC2)cc1	i	i	i	i	i
SMILES	MrgX1 PAM	MrgX1 ag	RGS4 pot	MrgX1 antagonist	RGS4 block
CSc1nnc(NC(=O)c2cc(=O)c3cc(C)cc(C)c3o2)s1	10.5*	i	i	i	i
CN(c1cccc(NC(=O)Nc2cccc(Cl)c2)c1)S(C)(=O)=O	i	i	i	-5.23*	i
Fc1ccc(C2c3[nH]c4ccccc4c3CCN2CCCn2cccn2)cc1 (stereo unspecified)	i	i	i	i	i
COCc1ccc(CN2CCc3c([nH]c4ccccc34)C2CC(C)C)o1 (stereo unspecified)	i	i	i	i	i
CCCCCCCCCCCCCCCCn1cc[n+](C)c1	i	i	-9.54*!	-7.33*!	i
COC(=O)c1scc(C)c1NS(=O)(=O)c1ccc(NC(C)=O)cc1	i	i	i	i	i
CCCN1C(=O)C(NC(C)=O)c2ccccc21 (stereo unspecified)	i	i	i	i	i
COc1ccc(/C=C/C(=O)Nc2ccccc2C)cc1S(=O)(=O)N1CCOCC1	7.95*	i	i	i	i
Cc1cccc(N2CCN(C(=O)c3ccc4c(c3)NC(=O)C(CSCc3cccc(F)c3)N4)CC2)c1C (stereo unspecified)	i	33.7*	i	i	i
Cc1ccc(S(=O)(=O)NNC(=O)c2cccc(O)c2)cc1	i	i	i	-6.53*	i
O=[N+]([O-])c1ccc(NC(=S)NCCc2ccccc2)cc1	i	i	i	-4.87*	i
Cc1ccccc1-n1c2nc(=O)n(C)c(=O)c-2cc2ccccc21	i	i	i	i	i
CN(Cc1nc(-c2ccc(Cl)cc2)no1)C(=O)c1ccc2c(c1)OCO2	i	i	i	i	i
CN1C2CCC1/C(=C\c1ccc(F)cc1)C(=O)/C2=C/c1ccc(F)cc1	7.03*	i	i	i	i
CC(C)c1nnc(NC(=O)CCC(=O)NC2CC2)s1	i	i	i	i	i
CN(C)CCNC(C(=O)Nc1cccc(C(F)(F)F)c1)c1ccccc1 (stereo unspecified)	i	i	-7.11*	i	i
COc1ccc(OC)c(-c2nc(C(=O)NCC3CCCO3)cc3c2[nH]c2ccccc23)c1 (stereo unspecified)	i	i	i	i	i
